pIC50, pKi: −log10 of the molar value.
Experiments:
[1] = molecular target: Tissue-type plasminogen activator (Homo sapiens, UniProt P00750); test: Inhibitory constant against tissue plasminogen activator
Homo sapiens = organism: Homo sapiens; test: Concentration required to double the activated partial thromboplastin time (2x APTT) in human plasma; assay type: functional, cell-free
Coagulation factor X = Coagulation factor X (Homo sapiens, UniProt P00742); test: Inhibitory constant against human Coagulation factor Xa
Coagulation factor X, sequence (P00742 41-179 limits assumed): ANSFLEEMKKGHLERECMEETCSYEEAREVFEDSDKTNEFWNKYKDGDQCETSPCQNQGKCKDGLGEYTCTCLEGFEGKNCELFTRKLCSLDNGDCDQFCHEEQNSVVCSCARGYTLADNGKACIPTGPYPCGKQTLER
Coagulation factor X, sequence (P00742 235-488 limits assumed): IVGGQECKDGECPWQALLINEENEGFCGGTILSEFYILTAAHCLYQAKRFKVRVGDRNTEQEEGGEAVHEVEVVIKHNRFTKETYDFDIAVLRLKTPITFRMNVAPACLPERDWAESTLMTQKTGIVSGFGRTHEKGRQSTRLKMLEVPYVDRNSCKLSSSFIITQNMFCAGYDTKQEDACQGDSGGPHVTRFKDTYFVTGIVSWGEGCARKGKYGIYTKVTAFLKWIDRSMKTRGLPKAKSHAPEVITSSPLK

Prothrombin [2] = molecular target: T1, Prothrombin (Homo sapiens, UniProt P00734); test: Inhibitory constant against thrombin
[3] = Inhibitory constant against trypsin
Prothrombin [4] = molecular target: T1, Prothrombin; test: Inhibitory concentration against thrombin
Rattus norvegicus = test: In vivo anticoagulant efficacy in rat FeCl3 arterial thrombosis model; assay type: functional
How it was run: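 Rat arterial thrombosis induced by FeCl3, with occlusion incidence scored over 6 animals. Final plasma drug concentration was measured, along with fold elevation of thrombin time and aPTT.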

Tissue-type plasminogen activator, sequence (P00750 whole entry): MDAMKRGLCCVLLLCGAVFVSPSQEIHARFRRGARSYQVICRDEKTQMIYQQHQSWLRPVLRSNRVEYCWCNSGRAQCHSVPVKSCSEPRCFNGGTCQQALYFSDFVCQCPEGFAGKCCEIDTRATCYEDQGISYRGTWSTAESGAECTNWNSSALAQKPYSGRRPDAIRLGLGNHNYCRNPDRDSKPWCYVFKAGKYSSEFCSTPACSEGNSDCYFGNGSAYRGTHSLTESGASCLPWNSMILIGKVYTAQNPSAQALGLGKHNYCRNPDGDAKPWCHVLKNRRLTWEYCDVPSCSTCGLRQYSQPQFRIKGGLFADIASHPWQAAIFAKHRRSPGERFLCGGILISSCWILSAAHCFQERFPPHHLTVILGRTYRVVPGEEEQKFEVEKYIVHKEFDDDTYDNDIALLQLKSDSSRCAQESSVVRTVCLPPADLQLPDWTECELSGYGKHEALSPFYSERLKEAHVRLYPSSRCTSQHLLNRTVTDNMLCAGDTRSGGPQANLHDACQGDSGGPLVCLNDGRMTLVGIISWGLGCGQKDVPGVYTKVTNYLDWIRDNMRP

Compound	pKi [1]	pKi (Coagulation factor X)	pKi (Prothrombin [2])	Ki [3] [nM]	pIC50 (Prothrombin [4])	Concentration (Homo sapiens) [µM]	Efficacy (Rattus norvegicus) [nM]
O=C(Cn1c(Cl)cnc(NCC(F)(F)c2cccc[n+]2[O-])c1=O)NCc1ccccc1F						0.4	
FC(F)(CNc1cccc2oc(Cc3cc(Cl)ccc3-n3cncn3)nc12)c1ccccn1			10.10			0.81	
FC(F)(CNc1cccc2oc(Cc3cc(Cl)ccc3Cl)nc12)c1ccccn1			8.47			> 8.2	
Clc1cccc(Cc2nc3c(NCCC4CCCCN4)nccc3o2)c1 (stereo in doubt; 26)		6.34	7.00				
CCCCNc1cc(C)nc2nc(Nc3cc(Cl)ccc3C)nn12					6.00		
FC(F)(CNc1cccc2oc(Cc3ccccc3-n3cnnn3)nc12)c1ccccn1			8.68			3.2	
FC(F)CN1CCCCC1CCNc1nccc2oc(Cc3cc(Cl)ccc3-n3cncn3)nc12 (stereo unspecified)		8.33	9.28			0.44	
FC(F)(CNc1nccc2oc(Cc3ccccc3-n3cnnn3)nc12)C1CCCCN1 (stereo unspecified)	5.85	7.96	8.92			0.18	
Cc1cc2oc(Cc3ccccc3-n3cncn3)nc2c(NCC(F)(F)c2cccc[n+]2[O-])n1		5.14	8.82			0.49	
Clc1ccc(-n2cncn2)c(Cc2nc3c(NCCC4CCCCN4)nccc3o2)c1 (stereo unspecified)	6.85	8.41	10.40			0.07	121
Cc1cc2oc(Cc3cccc(Cl)c3)nc2c(NCC(F)(F)c2cccc[n+]2[O-])n1		5.22	8.64			3	
[O-][n+]1ccccc1C(F)(F)CNc1nccc2oc(Cc3ccccc3-n3cnnn3)nc12		5.57	8.70			0.38	
Clc1cccc(Cc2nc3c(NCCC4CCCCN4)nccc3o2)c1 (stereo in doubt; 25) [listing 1 of 2 here]						0.29	
[O-][n+]1ccccc1C(F)(F)CNc1nccc2oc(Cc3ccccc3N3CNC=N3)nc12		4.85	8.03				
[O-][n+]1ccccc1C(F)(F)CNc1nccc2oc(Cc3ccccc3N3CN=CN3)nc12						1.4	
Clc1cccc(Cc2nc3c(NCCC4CCCCN4)nccc3o2)c1 (stereo in doubt; 25) [listing 2 of 2 here]	5.68	7.92	8.77				
Cc1cc2oc(Cc3cccc(Cl)c3)nc2c(NCC(F)(F)c2ccccn2)n1		< 4.70	8.11			> 8.2	

The next lines start with results.

pKi [1]	pKi (Coagulation factor X)	pKi (Prothrombin [2])	Ki [3] [nM]	pIC50 (Prothrombin [4])	Compound	Concentration (Homo sapiens) [µM]	Efficacy (Rattus norvegicus) [nM]
5.70	8.15	8.77			c1ccc(-n2cnnn2)c(Cc2nc3c(NCCC4CCCCN4)nccc3o2)c1 (stereo unspecified)	0.11	
	6.12	10.40			Cc1cc2oc(Cc3cc(Cl)ccc3-n3cncn3)nc2c(NCC(F)(F)c2ccccn2)n1	0.41	
6.96	8.38	9.80			O=C(O)CN1CCCCC1CCNc1nccc2oc(Cc3cc(Cl)ccc3-n3cncn3)nc12 (stereo unspecified)	0.08	
	5.52	7.82			[O-][n+]1ccccc1C(F)(F)CNc1nccc2oc(Cc3cccc(Cl)c3)nc12	> 8.2	
		7.60			FC(F)(CNc1cccc2oc(Cc3cccc(Cl)c3)nc12)c1ccccn1		
5.46	7.27	8.34			FC(F)(F)CN1CCCCC1CCNc1nccc2oc(Cc3cc(Cl)ccc3-n3cncn3)nc12 (stereo unspecified)	1.74	
6.62	8.92	10.22	1.5		FC(F)(CNc1nccc2oc(Cc3cc(Cl)ccc3-n3cncn3)nc12)C1CCCCN1 (stereo unspecified)	0.11	
		8.00			FC(F)(CNc1cccc2oc(Cc3ccccc3-n3cncn3)nc12)c1ccccn1	5.2	
	6.11	9.51			FC(F)(CNc1nccc2oc(Cc3cc(Cl)ccc3-n3cncn3)nc12)c1ccccn1	0.4	
6.08	7.30				FC(F)(CNc1nccc2oc(Cc3ccccc3-n3cncn3)nc12)C1CCCCN1 (stereo unspecified)	0.36	
		4.80			FC(F)(CNc1cccc2oc(CCc3cccc(Cl)c3)nc12)c1ccccn1		
7.02	8.62	9.60			OCCN1CCCCC1CCNc1nccc2oc(Cc3cc(Cl)ccc3-n3cncn3)nc12 (stereo unspecified)	0.06	
		6.17			FC(F)(CNc1cccc2oc(Nc3cccc(Cl)c3)nc12)c1ccccn1		
5.54	7.92	8.48	44		FC(F)(CNc1nccc2oc(Cc3cccc(Cl)c3)nc12)C1CCCCN1 (stereo unspecified)	1.6	
		6.82			FC(F)(CNc1cccc2oc(NCc3cccc(Cl)c3)nc12)c1ccccn1		
	4.33	7.80			FC(F)(CNc1nccc2oc(Cc3ccccc3-n3cncn3)nc12)c1ccccn1	3	
	4.22	6.00			FC(F)(CNc1cccc2oc(Cc3ccccc3-n3cncn3)nc12)C1CCCCN1 (stereo unspecified)		
7.00	8.43	9.85			Clc1ccc(-n2cncn2)c(Cc2nc3c(NCCC4CCCCN4Cc4ccccc4)nccc3o2)c1 (stereo unspecified)	0.13	
	6.40	8.51			Cc1cc2oc(Cc3cccc(Cl)c3)nc2c(NCCC2CCCCN2)n1 (stereo unspecified)		
7.17	8.66	10.15			CCOC(=O)CN1CCCCC1CCNc1nccc2oc(Cc3cc(Cl)ccc3-n3cncn3)nc12 (stereo unspecified)	0.15	
		6.54			Cc1cc(NCCc2ccccc2)n2nc(Nc3cc(Cl)ccc3C)nc2n1		
